According to ChEMBL document CHEMBL5136958, “The development of HEC-866 and its analogues for the treatment of idiopathic pulmonary fibrosis” (RSC Med Chem, 2021):
Activity calls are given as the source filed them. The calls are words filed in the database; no cut-off is given here.

Legend:
[1] = system: Rattus norvegicus; experiment: Antifibrotic activity against bleomycin-induced pulmonary fibrosis in po dosed Sprague-Dawley rat assessed as reduction in histopathological changes administered daily for 1 to 14 days starting from post bleomycin stimulation by H and E staining based assay; assay type: functional, organism-based; settings: dose 2-6 mg/kg, time 1-14 day, DDE = dose-dependent effect
Procedure, shortened: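 Bleomycin-induced lung fibrosis in SD rats; oral dosing daily from day 1 for 14 days; saline for sham and bleomycin groups; comparator 100 mg kg⁻¹ d, test doses 2 and 6 mg kg⁻¹ d; lung pathology assessed by HE histology.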

[2] = system: Rattus norvegicus; experiment: Antifibrotic activity against bleomycin-induced pulmonary fibrosis in Sprague-Dawley rat assessed as reduction in lung hydroxyproline content at 6 mg/kg, po administered daily for 1 to 14 days starting from post bleomycin stimulation; assay type: functional, organism-based; settings: time 1-14 day
[3] = AUClast in dog at 5 mg/kg, po by LC-MS/MS analysis; assay type: ADME, organism-based, Canis lupus familiaris; set-up: time 0 - last, dose 5 mg/kg, route po; settings: in vivo
[4] = AUC(infinity) in Sprague-Dawley rat model of bleomycin-induced pulmonary fibrosis at 5 mg/kg, po by LC-MS/MS analysis; assay type: ADME, organism-based; set-up: time infinity, dose 5 mg/kg, route po; settings: in vivo
Procedure, shortened: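 Male Sprague-Dawley rats with induced pulmonary fibrosis; single i.v. (2.0 mg kg⁻¹) or p.o. (5.0 mg kg⁻¹) administration. Plasma samples stored at −70 °C; the supernatant was analysed by LC-MS/MS for PK parameters.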

[5] = Half life in rat liver microsomes by LC-MS/MS analysis; assay type: ADME, Microsome
Procedure, shortened: (§1)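 Liver microsomes (human, monkey, dog, rat, mouse) incubated with test compound at 37 °C with NADPH cofactor; samples at 0, 5, 15, 30, 60 min for half-life and in vitro CLint.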

[6] = target: Cytochrome P450 3A4 (Homo sapiens, UniProt P08684); experiment: Inhibition of CYP3A4 in human liver microsomes by LC-MS/MS analysis; assay type: ADME, Microsome
Chain of Cytochrome P450 3A4 (P08684 whole entry): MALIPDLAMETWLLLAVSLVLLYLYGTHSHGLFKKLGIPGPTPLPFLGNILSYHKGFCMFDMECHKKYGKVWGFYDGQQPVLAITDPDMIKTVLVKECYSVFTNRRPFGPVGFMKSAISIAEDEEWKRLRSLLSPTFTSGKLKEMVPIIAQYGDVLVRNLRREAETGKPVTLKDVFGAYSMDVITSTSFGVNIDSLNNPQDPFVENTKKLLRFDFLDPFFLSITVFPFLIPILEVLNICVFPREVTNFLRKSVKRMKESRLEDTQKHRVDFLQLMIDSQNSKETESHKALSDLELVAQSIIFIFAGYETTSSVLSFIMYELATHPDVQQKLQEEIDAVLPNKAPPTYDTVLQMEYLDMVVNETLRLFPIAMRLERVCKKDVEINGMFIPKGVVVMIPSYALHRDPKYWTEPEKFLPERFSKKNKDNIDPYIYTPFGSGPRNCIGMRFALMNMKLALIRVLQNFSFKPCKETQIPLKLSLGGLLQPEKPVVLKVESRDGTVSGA
Procedure, shortened: (§2)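 Human microsomes incubated with CYP-specific substrates (1A2, 2C9, 2C19, 2D6, 3A4) and test compound at 0.0–10 μM; IC50 determined.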

[7] = Half life in dog at 1 mg/kg, iv by LC-MS/MS analysis; assay type: ADME, organism-based, Canis lupus familiaris; settings: in vivo
[8] = Intrinsic clearance in rat liver microsomes by LC-MS/MS analysis; assay type: ADME, Microsome; settings: read-out: CLH
Procedure, shortened: (§3)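 Liver microsomes were incubated with the compound at 37 °C with NADPH as cofactor and sampled at 0, 5, 15, 30 and 60 min. Half-life (min) and in vitro CLint (mL min⁻¹ kg) were derived from these samples.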

[9] = Intrinsic clearance in monkey liver microsomes by LC-MS/MS analysis; assay type: ADME, Macaca mulatta, Microsome; settings: rhesus monkey, read-out: CLH; procedure, shortened: as §3
[10] = target: T1, Cytochrome P450 1A2 (Homo sapiens, UniProt P05177); experiment: Inhibition of CYP1A2 in human liver microsomes by LC-MS/MS analysis; assay type: ADME, Microsome; procedure, shortened: as §2
T1 sequence (P05177 whole entry): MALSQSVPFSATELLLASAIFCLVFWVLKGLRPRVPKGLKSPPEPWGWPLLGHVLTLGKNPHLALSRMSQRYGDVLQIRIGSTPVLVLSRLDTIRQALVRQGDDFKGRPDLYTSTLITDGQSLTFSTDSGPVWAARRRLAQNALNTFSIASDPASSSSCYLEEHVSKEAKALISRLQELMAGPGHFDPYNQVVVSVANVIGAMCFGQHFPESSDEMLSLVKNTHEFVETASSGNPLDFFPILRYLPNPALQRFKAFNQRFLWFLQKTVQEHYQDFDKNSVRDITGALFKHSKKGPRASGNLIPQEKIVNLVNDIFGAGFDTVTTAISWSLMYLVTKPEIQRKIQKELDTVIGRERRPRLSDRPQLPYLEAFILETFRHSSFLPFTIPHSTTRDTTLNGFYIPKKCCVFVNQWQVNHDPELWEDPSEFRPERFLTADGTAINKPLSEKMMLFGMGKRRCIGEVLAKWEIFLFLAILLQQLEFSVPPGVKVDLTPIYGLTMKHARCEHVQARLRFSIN

[11] = Intrinsic clearance in dog liver microsomes by LC-MS/MS analysis; assay type: ADME, Canis lupus familiaris, Microsome; settings: read-out: CLH; procedure, shortened: as §1
[12] = Intrinsic clearance in human liver microsomes by LC-MS/MS analysis; assay type: ADME, Microsome; settings: read-out: CLH; procedure, shortened: as §1
[13] = Half life in dog liver microsomes by LC-MS/MS analysis; assay type: ADME, Canis lupus familiaris, Microsome; procedure, shortened: as §1
[14] = Volume of distribution at steady state in cynomolgus monkey at 1 mg/kg, iv by LC-MS/MS analysis; assay type: ADME, organism-based, Macaca fascicularis; settings: in vivo, read-out: Vdss
[15] = target: Cytochrome P450 2D6 (Homo sapiens, UniProt P10635); experiment: Inhibition of CYP2D6 in human liver microsomes by LC-MS/MS analysis; assay type: ADME, Microsome; procedure, shortened: as §2
Chain of Cytochrome P450 2D6 (P10635 whole entry): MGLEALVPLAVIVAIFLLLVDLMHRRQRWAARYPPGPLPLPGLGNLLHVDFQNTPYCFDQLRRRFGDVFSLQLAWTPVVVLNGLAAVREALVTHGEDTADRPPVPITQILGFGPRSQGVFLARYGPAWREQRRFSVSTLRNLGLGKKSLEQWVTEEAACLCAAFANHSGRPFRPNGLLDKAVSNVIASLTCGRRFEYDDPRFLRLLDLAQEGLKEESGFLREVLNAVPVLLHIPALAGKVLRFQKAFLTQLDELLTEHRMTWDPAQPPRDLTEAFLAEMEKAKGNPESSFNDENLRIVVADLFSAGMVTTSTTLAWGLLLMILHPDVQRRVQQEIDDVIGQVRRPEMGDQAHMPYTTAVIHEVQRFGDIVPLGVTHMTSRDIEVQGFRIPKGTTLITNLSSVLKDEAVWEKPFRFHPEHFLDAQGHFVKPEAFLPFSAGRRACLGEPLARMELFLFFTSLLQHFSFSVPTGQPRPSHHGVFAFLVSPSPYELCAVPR

SMILES: Cc1cc(=O)n(-c2ccc(N3CCC(Cc4ccc(Cl)c(F)c4)CC3)c(Cl)c2)c(C)n1
- Activity [1]: Dde
- Activity [2]: Active
- AUC(0-t) [3]: 5910 ng·h/mL
- AUC(0-inf) [4]: 17100 ng·h/mL
- half-life [5]: 1.71 h
- IC50 [6]: > 10 µM
- half-life [7]: 11 h
- CLint scaled [8]: 24.2 mL/min/kg
- CLint scaled [9]: 48.6 mL/min/kg
- IC50 [10]: > 10 µM
- CLint scaled [11]: 11.7 mL/min/kg
- CLint scaled [12]: 16.7 mL/min/kg
- half-life [13]: 4.93 h
- Vd [14]: 3.9 L/kg
- IC50 [15]: > 10 µM
